The results in this text go back to ChEMBL document CHEMBL4190286, “Modulating the Serotonin Receptor Spectrum of Pulicatin Natural Products” (J Nat Prod, 2017).

Active and inactive are the calls of the source. The rule behind the calls is not given here.

The target in series [1] is T1, 5-hydroxytryptamine receptor 2B (Homo sapiens, UniProt P41595). Put plainly: Antagonist activity at 5-HT2B receptor (unknown origin) by calcium release assay. The format is functional.
In series [2] the target is T2, 5-hydroxytryptamine receptor 2C (Homo sapiens, UniProt P28335).
T2 sequence (P28335 whole entry): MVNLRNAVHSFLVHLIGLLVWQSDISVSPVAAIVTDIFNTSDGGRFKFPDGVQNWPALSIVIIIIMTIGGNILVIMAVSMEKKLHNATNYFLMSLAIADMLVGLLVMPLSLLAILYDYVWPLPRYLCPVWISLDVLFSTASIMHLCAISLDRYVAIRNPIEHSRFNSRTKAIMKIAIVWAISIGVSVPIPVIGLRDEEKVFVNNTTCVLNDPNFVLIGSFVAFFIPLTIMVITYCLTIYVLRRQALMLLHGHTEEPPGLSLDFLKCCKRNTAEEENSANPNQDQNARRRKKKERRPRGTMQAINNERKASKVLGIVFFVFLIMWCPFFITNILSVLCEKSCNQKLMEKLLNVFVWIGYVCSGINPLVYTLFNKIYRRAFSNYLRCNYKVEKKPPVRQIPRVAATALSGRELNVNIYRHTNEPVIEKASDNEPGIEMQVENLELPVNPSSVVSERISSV
Description: Antagonist activity at 5-HT2C receptor (unknown origin) by calcium release assay. The class given is functional.

Series [3] concerns the target T1, 5-hydroxytryptamine receptor 2B. Description: Displacement of [3H]-LSD from human 5-HT2B receptor expressed in HEK cells after 90 mins by microbeta scintillation counting analysis. The class given is cell-based.
In series [4] the target is 5-hydroxytryptamine receptor 1E (Homo sapiens, UniProt P28566). Description: Displacement of [3H]5-HT from human 5-HT1E receptor expressed in HEK cells after 90 mins by microbeta scintillation counting analysis. The class given is cell-based.
Series [5] concerns the target T3, 5-hydroxytryptamine receptor 3A (Homo sapiens, UniProt P46098).
T3 sequence (P46098 whole entry): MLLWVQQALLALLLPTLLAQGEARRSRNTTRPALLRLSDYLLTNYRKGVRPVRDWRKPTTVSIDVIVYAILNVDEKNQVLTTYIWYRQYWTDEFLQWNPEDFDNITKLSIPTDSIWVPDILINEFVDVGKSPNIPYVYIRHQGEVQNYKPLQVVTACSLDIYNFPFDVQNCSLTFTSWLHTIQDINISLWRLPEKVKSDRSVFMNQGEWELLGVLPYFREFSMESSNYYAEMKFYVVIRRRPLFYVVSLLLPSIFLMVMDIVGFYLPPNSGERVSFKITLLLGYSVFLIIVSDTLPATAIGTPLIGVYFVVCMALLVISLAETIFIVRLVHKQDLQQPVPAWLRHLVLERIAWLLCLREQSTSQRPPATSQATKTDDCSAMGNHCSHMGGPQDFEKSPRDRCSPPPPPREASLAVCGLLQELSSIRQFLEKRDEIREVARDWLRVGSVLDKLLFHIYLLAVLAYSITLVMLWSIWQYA
Description: Displacement of [3H]-GR65630 from human 5-HT3 receptor expressed in HEKT cells after 90 mins by microbeta scintillation counting analysis. The class given is cell-based.

Series [6] deals with T4, 5-hydroxytryptamine receptor 2A (Homo sapiens, UniProt P28223). Put plainly: Displacement of [3H]Ketanserin from 5-HT2A (unknown origin) receptor after 90 mins by microbeta scintillation counting analysis.
The target of series [7] is T5, 5-hydroxytryptamine receptor 1D (Homo sapiens, UniProt P28221). Description: Antagonist activity at 5-HT1D receptor (unknown origin) by Tango assay. The format is functional.
Series [8] has as its target T4, 5-hydroxytryptamine receptor 2A. Put plainly: Antagonist activity at 5-HT2A receptor (unknown origin) by calcium release assay. The class given is functional.
Series [9] addresses T6, 5-hydroxytryptamine receptor 7 (Homo sapiens, UniProt P34969). Put plainly: Displacement of [3H]-LSD from human 5-HT7A receptor expressed in HEK cells after 90 mins by microbeta scintillation counting analysis. The class given is cell-based.
Series [10] addresses T5, 5-hydroxytryptamine receptor 1D. Put plainly: Displacement of [3H]5-CT from human 5-HT1D receptor expressed in HEKT cells after 90 mins by microbeta scintillation counting analysis. The class given is cell-based.
The target in series [11] is T7, 5-hydroxytryptamine receptor 1A (Homo sapiens, UniProt P08908).
T7 sequence (P08908 whole entry): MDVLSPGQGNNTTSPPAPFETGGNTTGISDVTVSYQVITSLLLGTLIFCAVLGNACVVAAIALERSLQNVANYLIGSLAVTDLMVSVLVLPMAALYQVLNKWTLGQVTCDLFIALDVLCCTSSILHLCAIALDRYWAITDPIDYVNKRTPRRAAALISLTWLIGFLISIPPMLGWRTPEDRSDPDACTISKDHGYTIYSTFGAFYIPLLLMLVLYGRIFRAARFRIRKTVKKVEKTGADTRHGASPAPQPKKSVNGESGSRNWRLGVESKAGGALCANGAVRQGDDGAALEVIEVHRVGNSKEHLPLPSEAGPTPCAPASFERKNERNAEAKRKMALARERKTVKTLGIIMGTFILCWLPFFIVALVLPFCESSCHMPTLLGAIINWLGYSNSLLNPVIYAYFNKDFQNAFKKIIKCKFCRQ
Put plainly: Antagonist activity at 5-HT1A receptor (unknown origin) by Tango assay. The class given is functional.

The target of series [12] is T6, 5-hydroxytryptamine receptor 7. Description: Antagonist activity at 5-HT7A receptor (unknown origin) by Tango assay.
Series [13] deals with T2, 5-hydroxytryptamine receptor 2C. Description: Displacement of [3H]-Mesulergine from human 5-HT2C receptor expressed in HEKT cells after 90 mins by microbeta scintillation counting analysis. The class given is cell-based.
The target in series [14] is 5-hydroxytryptamine receptor 6 (Homo sapiens, UniProt P50406). Put plainly: Displacement of [3H]-LSD from human 5-HT6 receptor expressed in HEK cells after 90 mins by microbeta scintillation counting analysis. The format is cell-based.
Series [15] deals with 5-hydroxytryptamine receptor 5A (Homo sapiens, UniProt P47898). Put plainly: Displacement of [3H]-LSD from human 5-HT5A receptor expressed in Flp-In CHO cells after 90 mins by microbeta scintillation counting analysis. The format is cell-based.
In series [16] the test system is Mus musculus. Put plainly: Anticonvulsant activity in ip dosed CF1 mouse assessed as protection against 44 mA current-induced seizure after 1 hr by 6 Hz psychomotor test. The class given is functional. In a few lines: (§1)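 Mice received compound intraperitoneally at 10, 30 and 100 mg/kg. At 0.25, 0.5, 1, 2 and 4 h after dosing, four mice per time point were challenged with 32 or 44 mA for 3 s through corneal electrodes to elicit a partial psychomotor seizure. Data are the number of mice protected over the number tested at each time.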

Series [17] relates to Mus musculus. Put plainly: Anticonvulsant activity in ip dosed CF1 mouse assessed as protection against 44 mA current-induced seizure after 15 mins by 6 Hz psychomotor test. The format is functional. Particulars: 0.25 h. Summed up: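 Mice received intraperitoneal doses of 10, 30 or 100 mg/kg. At 1/4, 1/2, 1, 2 and 4 h after dosing, four mice per time point were given 44 mA for 3 s through corneal electrodes to elicit a partial psychomotor seizure. The result is the number of mice protected over the number tested.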

Series [18] concerns Mus musculus. Description: Neurotoxicity in mouse assessed as motor impairment at 100 mg/kg, ip after 0.25 to 4 hrs by rotarod test. The class given is toxicity, organism-based. Particulars: in vivo. Summed up:
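Rotarod, four mice per condition after ip dosing (10, 30 or 100 mg/kg). The rod turns at a fixed 6 rpm, and each mouse is observed for 1 min. Falling off three times within that minute scores as minimal motor impairment. Results are the number impaired over the number tested at 0.25–4 h.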

Series [19] deals with Mus musculus. Description: Antinociceptive activity in mouse assessed as increase in pain response latency at 100 mg/kg, ip by hot plate assay. The class given is functional, organism-based. In a few lines: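 Mice acclimatized for 10 min, then were placed on a hot plate held at 55 °C inside a clear open-top enclosure. Latency to hindpaw lick, hindpaw flick or jump was timed manually to the nearest 0.1 s.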

Series [20] deals with T1, 5-hydroxytryptamine receptor 2B. Put plainly: Ratio of IC50 for antagonist activity at 5-HT2B receptor (unknown origin) by calcium release assay to Ki for displacement of [3H]-LSD from human 5-HT2B receptor expressed in baculovirus infected Sf9 cells. The format is functional.
For series [21], the system named is Mus musculus. Put plainly: Anticonvulsant activity in mouse assessed as protection against 32/44 mA current-induced seizure at 10 to 100 mg/kg, ip pre-treated 0.25 to 4 hrs before current challenge by 6 Hz psychomotor seizure test. The format is functional, organism-based. In a few lines:
as §1

Series [22] deals with T1, 5-hydroxytryptamine receptor 2B. Description: Agonist activity at 5-HT2B receptor (unknown origin) by calcium release assay. The class given is functional.
In series [23] the test system is Mus musculus. Put plainly: Antinociceptive activity in mouse assessed as tail withdrawal latency at 100 mg/kg, ip by tail flick assay. The class given is functional, organism-based.
Series [24] relates to Mus musculus. Description: Anticonvulsant activity in mouse assessed as protection against 44 mA current-induced seizure at 100 mg/kg, ip pre-treated 2 to 4 hrs before current challenge by 6 Hz psychomotor seizure test. The class given is functional, organism-based. Summed up: as §1
For series [25], the system named is Mus musculus. Description: Anticonvulsant activity in mouse assessed as protection against maximal electroshock-induced seizure at 100 mg/kg, ip pre-treated 0.25 to 4 hrs before electrical stimulation. The format is functional, organism-based. In a few lines: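 Maximal electroshock seizure test in mice, four per condition. Compound was given ip at 10, 30 and 100 mg/kg, and mice were challenged at 0.25, 0.5, 1, 2 and 4 h after treatment. Data are the number protected over the number tested.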

T1 sequence (P41595 whole entry): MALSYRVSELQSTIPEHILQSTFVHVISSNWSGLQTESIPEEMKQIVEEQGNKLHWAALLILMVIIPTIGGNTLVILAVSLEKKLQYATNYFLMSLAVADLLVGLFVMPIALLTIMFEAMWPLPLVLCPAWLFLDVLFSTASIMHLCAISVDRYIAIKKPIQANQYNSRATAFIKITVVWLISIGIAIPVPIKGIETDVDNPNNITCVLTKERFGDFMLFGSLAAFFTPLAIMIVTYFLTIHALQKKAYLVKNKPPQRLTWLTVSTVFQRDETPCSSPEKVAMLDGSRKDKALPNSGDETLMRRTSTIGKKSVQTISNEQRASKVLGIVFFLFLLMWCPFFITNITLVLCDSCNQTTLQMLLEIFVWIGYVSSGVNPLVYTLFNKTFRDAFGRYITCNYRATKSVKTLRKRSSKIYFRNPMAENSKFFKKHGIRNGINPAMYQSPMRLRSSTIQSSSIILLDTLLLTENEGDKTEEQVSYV
T6 sequence (P34969 whole entry): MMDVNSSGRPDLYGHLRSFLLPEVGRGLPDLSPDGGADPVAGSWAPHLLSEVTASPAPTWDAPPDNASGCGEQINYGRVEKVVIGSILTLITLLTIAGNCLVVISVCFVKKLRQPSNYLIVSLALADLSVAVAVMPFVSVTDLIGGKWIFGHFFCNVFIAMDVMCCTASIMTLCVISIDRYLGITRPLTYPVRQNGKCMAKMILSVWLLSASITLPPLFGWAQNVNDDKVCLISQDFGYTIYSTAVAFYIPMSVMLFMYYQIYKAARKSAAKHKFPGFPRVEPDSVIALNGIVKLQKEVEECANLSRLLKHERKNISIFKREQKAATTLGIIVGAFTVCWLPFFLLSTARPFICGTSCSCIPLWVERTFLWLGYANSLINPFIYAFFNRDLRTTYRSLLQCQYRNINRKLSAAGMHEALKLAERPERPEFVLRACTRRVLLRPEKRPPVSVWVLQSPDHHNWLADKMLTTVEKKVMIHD
T4 sequence (P28223 whole entry): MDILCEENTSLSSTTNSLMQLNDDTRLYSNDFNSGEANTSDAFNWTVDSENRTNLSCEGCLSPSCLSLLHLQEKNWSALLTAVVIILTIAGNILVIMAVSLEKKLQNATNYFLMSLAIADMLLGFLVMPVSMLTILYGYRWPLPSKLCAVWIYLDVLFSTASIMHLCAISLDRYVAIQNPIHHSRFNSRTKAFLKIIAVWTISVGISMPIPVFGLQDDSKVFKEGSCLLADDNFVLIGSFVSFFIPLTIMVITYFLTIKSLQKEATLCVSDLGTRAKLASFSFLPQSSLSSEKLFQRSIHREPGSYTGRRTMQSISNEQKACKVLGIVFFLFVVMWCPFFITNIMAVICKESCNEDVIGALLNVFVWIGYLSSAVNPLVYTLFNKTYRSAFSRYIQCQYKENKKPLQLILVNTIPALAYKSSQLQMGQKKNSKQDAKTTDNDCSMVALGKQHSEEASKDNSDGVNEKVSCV
T5 sequence (P28221 whole entry): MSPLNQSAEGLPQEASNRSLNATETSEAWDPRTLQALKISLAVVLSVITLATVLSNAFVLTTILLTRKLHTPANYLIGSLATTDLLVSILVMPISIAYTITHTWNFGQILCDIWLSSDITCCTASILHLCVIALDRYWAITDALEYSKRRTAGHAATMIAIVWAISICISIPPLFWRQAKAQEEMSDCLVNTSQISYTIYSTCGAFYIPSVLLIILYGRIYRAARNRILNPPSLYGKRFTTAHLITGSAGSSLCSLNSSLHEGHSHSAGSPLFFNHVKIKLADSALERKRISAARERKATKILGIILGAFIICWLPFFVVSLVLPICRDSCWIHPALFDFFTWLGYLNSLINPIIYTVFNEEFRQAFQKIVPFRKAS
Sequence of 5-hydroxytryptamine receptor 6 (P50406 whole entry): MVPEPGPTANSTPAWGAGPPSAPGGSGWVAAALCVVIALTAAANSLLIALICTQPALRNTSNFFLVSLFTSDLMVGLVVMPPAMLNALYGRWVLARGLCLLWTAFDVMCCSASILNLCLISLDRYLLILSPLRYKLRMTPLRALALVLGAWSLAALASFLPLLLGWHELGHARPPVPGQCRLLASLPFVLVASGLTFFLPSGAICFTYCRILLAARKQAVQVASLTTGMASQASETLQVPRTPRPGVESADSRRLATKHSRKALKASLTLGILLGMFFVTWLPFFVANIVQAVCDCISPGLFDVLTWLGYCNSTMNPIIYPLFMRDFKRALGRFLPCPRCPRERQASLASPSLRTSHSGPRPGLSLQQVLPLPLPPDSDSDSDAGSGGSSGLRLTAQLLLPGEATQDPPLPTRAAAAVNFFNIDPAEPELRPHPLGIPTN
Sequence of 5-hydroxytryptamine receptor 5A (P47898 whole entry): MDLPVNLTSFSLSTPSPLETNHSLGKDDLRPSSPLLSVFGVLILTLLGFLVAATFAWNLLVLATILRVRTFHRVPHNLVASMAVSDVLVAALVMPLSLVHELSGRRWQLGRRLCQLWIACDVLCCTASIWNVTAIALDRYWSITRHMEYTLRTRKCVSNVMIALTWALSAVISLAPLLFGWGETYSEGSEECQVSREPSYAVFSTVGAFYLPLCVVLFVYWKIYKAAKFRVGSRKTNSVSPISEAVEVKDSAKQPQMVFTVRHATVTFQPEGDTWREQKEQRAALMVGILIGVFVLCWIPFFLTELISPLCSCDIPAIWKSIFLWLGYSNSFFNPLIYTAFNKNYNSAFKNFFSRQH
Sequence of 5-hydroxytryptamine receptor 1E (P28566 whole entry): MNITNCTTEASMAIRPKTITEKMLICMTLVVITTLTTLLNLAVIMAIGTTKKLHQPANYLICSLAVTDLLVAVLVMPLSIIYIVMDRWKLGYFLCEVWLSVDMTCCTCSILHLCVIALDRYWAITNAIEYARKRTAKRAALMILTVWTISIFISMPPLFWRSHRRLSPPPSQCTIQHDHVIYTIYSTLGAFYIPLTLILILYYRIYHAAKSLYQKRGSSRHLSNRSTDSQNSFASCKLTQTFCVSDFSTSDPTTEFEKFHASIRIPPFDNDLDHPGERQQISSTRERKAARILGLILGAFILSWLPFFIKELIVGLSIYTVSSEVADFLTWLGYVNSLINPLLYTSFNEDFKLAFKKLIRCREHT

As for `Oc1ccccc1C1=NC(Cc2c[nH]cn2)C(c2ccccc2)S1` (racemic), the half-maximal inhibitory concentration (IC50) in [1] is 3800 nM; in series [2], more than 10000 nM; in series [7], more than 10000 nM; in series [8] it was 13000 nM; in [11], more than 10000 nM; in series [12], more than 10000 nM. For the same compound, the inhibition constant Ki in [3] was 100 nM; in series [4], 2400 nM; in [5], 860 nM; in series [6] it was 1100 nM; in [9], more than 10000 nM; in [10], 2200 nM. The Ki in series [13] amounted to 770 nM; in series [14], 2200 nM; in series [15], 4700 nM.

Regarding `CCCC(CCC)C(=O)O` [VALPROIC ACID], the ED50 in the series on Mus musculus [16] is 310 mg/kg.

Consider `CCC1(C)CC(=O)NC1=O` (stereo not drawn) [ETHOSUXIMIDE], for which, in the series on Mus musculus [17], the ED50 was more than 600 mg/kg.

For the compound `C[C@@H]1SC(c2ccccc2O)=N[C@H]1CO`, the IC50 in series [1] is 18000 nM. Further, the Activity result with Mus musculus [18] is reported as “Non-Toxic”. In addition, the outcome in the series with Mus musculus [19] and in the series on Mus musculus [21] was Active. Besides, the Ratio in series [20] was in the range of 50 to 140. Further, the Ki in series [3] came to 130 nM; in series [13], 1600 nM. For the same compound, the result (in series [22]; in the series on Mus musculus [23]; in the series with Mus musculus [24]; in the series with Mus musculus [25]) was inactive.
